Target: T1, Galectin-8 (Homo sapiens, UniProt O00214)
T1 sequence (O00214 whole entry): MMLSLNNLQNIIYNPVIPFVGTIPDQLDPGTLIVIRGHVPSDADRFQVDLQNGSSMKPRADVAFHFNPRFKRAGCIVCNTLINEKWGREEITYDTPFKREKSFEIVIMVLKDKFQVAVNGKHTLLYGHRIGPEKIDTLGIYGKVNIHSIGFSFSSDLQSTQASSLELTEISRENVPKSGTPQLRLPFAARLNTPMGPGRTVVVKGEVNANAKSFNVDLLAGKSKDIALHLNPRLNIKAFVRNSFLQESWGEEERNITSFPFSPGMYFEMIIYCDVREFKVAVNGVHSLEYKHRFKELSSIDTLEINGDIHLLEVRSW
Test: Binding affinity to N-terminal domain of human galectin-8 (8-154 residues) by ITC assay
In short: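 Untagged galectin-8N (residues 8-154) was expressed in bacteria (IPTG induction 4 h, room temperature) and purified on lactosyl-Sepharose at 4 °C. Protein and ligand were in 20 mM Tris pH 7.5, 100 mM NaCl, 4 mM BME, 5% DMSO and degassed. Ligand (0.5 or 1 mM) was titrated into 100 µM protein over 20-25 × 2.5 µl injections, 150 s apart, at 298 K. Blank-corrected data were fitted to an independent-site model for Kd.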

In the case of `OC[C@H]1O[C@@H](O[C@H]2[C@H](O)[C@@H](O)[C@H](O)O[C@@H]2CO)[C@H](O)[C@@H](O)[C@H]1O` [Lactose, anhydrous], the Kd is reported as 37.9 µM.
